Bioassay records from PubChem.
PKD1 kinase inh = PKD1 (human) kinase inhibition | Q15139 | PKD1 kinase fluorescence polarization assay | inhibition, % (test concentration not listed) | actives 0.056% (n = 200,000) | AID 797; in the data active = inhibition above about 50%
ABCG2 block = human ABCG2 inhibition, ABCB1 as counter-screen | inhibition, % at 6.6 µM | AID 1325 | actives 0.1% (n = 190,000) | Q9UNQ0 | IgMXP3 cells, JC-1 efflux, flow cytometry;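 active = inhibition above 80%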;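 note: 0% = DMSO and 100% = nicardipine control wells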
Target sequence (Q9UNQ0 whole entry, looked up): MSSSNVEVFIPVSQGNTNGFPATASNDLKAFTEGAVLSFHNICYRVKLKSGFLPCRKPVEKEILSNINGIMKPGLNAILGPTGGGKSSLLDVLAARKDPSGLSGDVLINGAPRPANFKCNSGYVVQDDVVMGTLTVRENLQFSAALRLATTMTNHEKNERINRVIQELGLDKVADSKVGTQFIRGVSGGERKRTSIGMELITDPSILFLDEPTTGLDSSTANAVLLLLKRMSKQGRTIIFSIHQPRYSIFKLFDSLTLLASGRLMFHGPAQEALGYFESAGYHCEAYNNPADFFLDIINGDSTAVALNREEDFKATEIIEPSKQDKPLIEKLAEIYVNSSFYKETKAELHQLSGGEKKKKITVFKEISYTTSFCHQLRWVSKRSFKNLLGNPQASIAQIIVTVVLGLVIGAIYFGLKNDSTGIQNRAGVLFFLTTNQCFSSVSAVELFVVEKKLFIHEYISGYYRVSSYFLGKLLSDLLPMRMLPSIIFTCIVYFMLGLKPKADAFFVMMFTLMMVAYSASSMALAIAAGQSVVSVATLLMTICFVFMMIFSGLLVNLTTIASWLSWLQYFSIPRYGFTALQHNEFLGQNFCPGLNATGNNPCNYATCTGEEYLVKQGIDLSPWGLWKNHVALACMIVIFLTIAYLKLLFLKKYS
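Read-out basis: Efflux inhibition in percent versus controls | Test system: ABCG2 IgMXP3 and barcoded ABCB1 CCRF-Adr cell mix | Quantity: 3 million cells/mL in well | Schedule: 10 min at 25 °C | Control set: Nicardipine as high control, DMSO as low control | Reagent: JC-1 as fluorescent efflux pump substrate | Signal: Flow cytometry of retained JC-1 fluorescence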
ABCB1 block = inhibitors of human ABCB1 transporter, ABCG2 counter-screen | P08183 | CCRF-Adr cells, JC-1 efflux, flow cytometry | inhibition, % at 6.6 µM | actives 0.067% (n = 190,000); in the data active = inhibition above about 40%;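 note: 0% = vehicle and 100% = reference inhibitor; higher value means more JC-1 retained so stronger ABCB1 efflux block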
p47phox inh = p47phox (human) inhibition | P14598 | p47phox/p22phox peptide binding, fluorescence polarization, 2 h | inhibition, % at 24.7 µM | actives 0.53% (n = 220,000) | AID 1274;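 active = inhibition above about 30%, limit read from the data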;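 note: 0% = p47phox with labelled peptide and 100% = labelled peptide alone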
HSV augment = HSV replication enhancement | HSV replication augmentation in cells, fold increase | maximum fold increase | actives 0.005% (n = 220,000); in the data active = maximum fold increase above about 1.5; tested in PC3 cells
PHOSPHO1 block = inhibitors of human PHOSPHO1 phosphatase | Q8TCT1 | recombinant PHOSPHO1, absorbance phosphatase assay | inhibition, % at 13.3 µM | actives 1.1% (n = 290,000); in the data active = inhibition above about 60%
* = called active by the depositor. Most compounds without a hit are left out; they make up all but 1.6% or so of the library.

For Cc1ccc(-n2cc(C(C)(C)C)[nH]c2=S)cc1 the results were PKD1 kinase inh -12, ABCG2 block 2, ABCB1 block 1, p47phox inh -4, HSV augment inactive and PHOSPHO1 block 93*.
Screening N#C/C(=C/c1ccc2c(c1)OCO2)C(=O)Nc1ccc(O)cc1 returned PKD1 kinase inh -3, ABCG2 block 4, ABCB1 block 0, p47phox inh -4, HSV augment inactive and PHOSPHO1 block 6.
Screening Cc1nc2ccccc2c2oc(C(=O)NCc3ccc4c(c3)OCO4)cc12 returned PKD1 kinase inh 6, ABCG2 block 2, ABCB1 block -1, p47phox inh 121*, HSV augment inactive and PHOSPHO1 block 8.
For COCCCn1c(-c2ccccc2Cl)n[nH]c1=S the results were PKD1 kinase inh -3, ABCG2 block 1, ABCB1 block 0, p47phox inh -4, HSV augment inactive and PHOSPHO1 block 5.
For CCCNC(=O)COc1coc(CN2CCN(c3ccccc3F)CC2)cc1=O the results were PHOSPHO1 block 41.
Screening COc1cc(/C=N/NC(=O)COc2ccc([N+](=O)[O-])cc2)ccc1OCC(=O)N1CCOCC1 returned PHOSPHO1 block 23.
`CCOc1ccccc1OCCOCCN1CCN(Cc2ccccc2)CC1` gave PKD1 kinase inh -7, ABCG2 block -1, ABCB1 block 0, p47phox inh 40*, HSV augment inactive and PHOSPHO1 block 37.
CCOC(=O)c1c(-c2ccsc2)csc1N was read as PKD1 kinase inh -5, ABCG2 block 2, ABCB1 block 0, p47phox inh -15, HSV augment inactive and PHOSPHO1 block 92*.
For CN(C)S(=O)(=O)c1cccc(-n2sc3ccccc3c2=O)c1 the results were PKD1 kinase inh 0, ABCG2 block -2, ABCB1 block 0, p47phox inh 93*, HSV augment inactive and PHOSPHO1 block 6.
For CCOC(=O)C(=O)NCC(c1cccs1)S(=O)(=O)c1ccc(Cl)cc1 (stereo not drawn) the results were PHOSPHO1 block 32.
`CCc1ccc(NC(=O)N(CCN2CCOCC2)Cc2ccc3c(c2)CCCN3CC)cc1` gave PKD1 kinase inh -1, ABCG2 block 34, ABCB1 block 2, p47phox inh 43*, HSV augment inactive and PHOSPHO1 block 8.
Screening CCN(CC)c1ccc(NC(=O)Nc2ccc(C(C)=O)cc2)cc1 returned PKD1 kinase inh -1, ABCG2 block 28, ABCB1 block 4, p47phox inh -12, HSV augment inactive and PHOSPHO1 block 85*.
C[C@@H]1CC[C@]2(O[C@H](CCO)C[C@H](O)[C@H]2O)O1 was read as HSV augment inactive.
Cc1ccccc1CCNC(=O)C1CC(O)CN1C(=O)Nc1ccccc1 (stereo not drawn) was read as PHOSPHO1 block 40.
`CCOc1ccc(NC(=O)c2ccc3c(=O)n4c(nc3c2)CCCCC4)cc1` gave PHOSPHO1 block 53.
O=C(CSc1nnc(SCc2ccc(Cl)cc2)s1)N/N=C/c1c[nH]c2ccccc12 was read as PKD1 kinase inh -7, ABCG2 block 3, ABCB1 block 0, p47phox inh 43*, HSV augment inactive and PHOSPHO1 block -13.
Screening COc1ccc(CCC(C)N(C)Cc2ccccc2)cc1 (stereo not drawn) returned PHOSPHO1 block 39.
`CC(=O)C(Sc1ccc2nnc(-c3ccc(F)cc3)n2n1)C(C)=O` gave PKD1 kinase inh -6, ABCG2 block 7, ABCB1 block 1, p47phox inh -2, HSV augment inactive and PHOSPHO1 block 89*.
O=C(Cc1ccc(S(=O)(=O)N2CCOCC2)s1)Nc1ccc2c(c1)CCC2 was read as PKD1 kinase inh -8, ABCG2 block 6, ABCB1 block 1, p47phox inh -18, HSV augment inactive and PHOSPHO1 block -1.
For COc1ccc(-n2c(COc3ccc(C)cc3)nnc2SCC(N)=O)cc1 the results were PKD1 kinase inh 1, ABCG2 block 16, ABCB1 block 1, p47phox inh 8, HSV augment inactive and PHOSPHO1 block 95*.
For CC1Cc2nc(SCC(=O)N3CCOCC3)n(C)c(=O)c2S1 (stereo not drawn) the results were PHOSPHO1 block 27.
CC(=O)N1CCc2cc(S(=O)(=O)N3CCc4ccccc43)ccc21 was read as PHOSPHO1 block -43.
`O=C(c1cccnc1)N1CCN(c2ccccc2Cl)CC1` gave p47phox inh -2, HSV augment inactive and PHOSPHO1 block 14.
For CSCCC(NC(=O)c1cc(CC(C)C)oc1C)C(=O)O (stereo not drawn) the results were PKD1 kinase inh 6, ABCG2 block -2, ABCB1 block -3, p47phox inh -6 and PHOSPHO1 block 53.
`Cc1occc1C(=O)NNC(=O)NC12CC3CC(CC(C3)C1)C2` gave PKD1 kinase inh -2, ABCG2 block 0, ABCB1 block 0, p47phox inh 36* and PHOSPHO1 block -5.
For CCn1c(SCc2nc3cc(OC)c(OC)cc3c(=O)[nH]2)nc2ccccc21 the results were PKD1 kinase inh 6, ABCG2 block 6, ABCB1 block 2, p47phox inh -11, HSV augment inactive and PHOSPHO1 block 60*.
For C/C(=N\NC(=O)COc1ccc(C)cc1Br)c1cc([N+](=O)[O-])cs1 the results were PKD1 kinase inh -12, ABCG2 block 3, ABCB1 block 0, p47phox inh 32*, HSV augment inactive and PHOSPHO1 block 41.
Screening Cc1[nH]ccc(=O)c1OCc1ccccc1 returned PKD1 kinase inh -11, ABCG2 block 0, ABCB1 block 0, p47phox inh 59*, HSV augment inactive and PHOSPHO1 block 37.
O=C(O)C1Sc2[nH]c(=O)sc2C2c3cc(Br)ccc3OC(=O)C12 (stereo not drawn) was read as p47phox inh -13, HSV augment inconclusive and PHOSPHO1 block -78.
Screening CCN(CC)Cc1ccc(NC(=O)c2sc3cc(Cl)ccc3c2Cl)cc1 returned p47phox inh -14, HSV augment inactive and PHOSPHO1 block 60*.
